This is an account of results in ChEMBL document CHEMBL1154326 (J Med Chem, 2009).

Activity calls are given as the source filed them. The calls are words filed in the database; no cut-off is given here. Bounds are passed on as bounds.

The target in assay [1] is T1, Histamine H2 receptor (Homo sapiens, UniProt P25021). The assay is described as follows: Agonist activity at human histamine H2 receptor expressed in Sf9 cells coexpressing GsalphaS protein by steady-state GTPase assay. Type of assay: functional. The procedure, abridged:
(§1)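 Sf9 membranes (10-20 μg protein/tube), washed and resuspended in 10 mM Tris-HCl pH 7.4. H2R as hH2R-GsαS fusion; H3R coexpressed with Giα2, Gβ1γ2, RGS4; H4R as hH4R-RGS19 fusion with Giα2, Gβ1γ2. Buffer: 50 mM Tris/HCl pH 7.4, MgCl2 (H2R 1.0 mM; H3R/H4R 5.0 mM), 100 μM EDTA, 100 μM ATP, 100 nM GTP, 100 μM AppNHp, creatine phosphate/kinase, 0.2% BSA; H4R plus 100 mM NaCl.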

Assay [2] concerns the target T2, Histamine H1 receptor (Homo sapiens, UniProt P35367). The assay can be described thus: Antagonist activity at human histamine H1 receptor expressed in Sf9 cells coexpressing RGS4 by steady-state GTPase assay. Type of assay: functional. The procedure, abridged:
(§2)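 Antagonist-mode steady-state GTPase assay in Sf9 membranes: H1R coexpressed with RGS4; H2R as GsαS fusion; H3R coexpressed with Giα2/Gβ1γ2/RGS4; H4R as RGS19 fusion with Giα2/Gβ1γ2. […] MgCl2: H1R/H2R 1.0 mM, H3R/H4R 5.0 mM; H4R plus 100 mM NaCl. [γ-32P]GTP hydrolysis measured over 20 min at 25 °C. pKB from nonlinear sigmoidal fits; duplicate runs.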

In assay [3] the target is Histamine H3 receptor (Homo sapiens, UniProt Q9Y5N1). The assay can be described thus: Antagonist activity at human histamine H3 receptor expressed in Sf9 cells coexpressing Gialpha-2-Gbeta-1-gamma-2 and RGS4 proteins protein by steady-state GTPase assay. It is filed as functional. In a few lines: as §2
Sequence of Histamine H3 receptor (Q9Y5N1 whole entry): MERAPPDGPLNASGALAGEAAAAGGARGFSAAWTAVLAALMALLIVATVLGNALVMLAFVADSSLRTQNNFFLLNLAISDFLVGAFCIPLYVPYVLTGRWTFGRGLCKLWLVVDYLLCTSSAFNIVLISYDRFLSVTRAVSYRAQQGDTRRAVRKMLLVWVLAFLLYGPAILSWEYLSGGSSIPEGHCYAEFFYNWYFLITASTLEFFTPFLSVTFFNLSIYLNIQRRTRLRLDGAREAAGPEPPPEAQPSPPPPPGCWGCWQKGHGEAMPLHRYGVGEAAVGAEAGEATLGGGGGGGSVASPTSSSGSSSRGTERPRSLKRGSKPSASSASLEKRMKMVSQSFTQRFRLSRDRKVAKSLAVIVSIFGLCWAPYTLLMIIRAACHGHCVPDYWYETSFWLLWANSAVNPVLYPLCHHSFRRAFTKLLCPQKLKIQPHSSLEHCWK
In assay [4] the target is T3, Histamine H4 receptor (Homo sapiens, UniProt Q9H3N8). The assay is described as follows: Antagonist activity at human histamine H4 receptor expressed in Sf9 cells coexpressing RGS19 protein by steady-state GTPase assay. It is filed as functional. The procedure, abridged: as §2
T3 sequence (Q9H3N8 whole entry): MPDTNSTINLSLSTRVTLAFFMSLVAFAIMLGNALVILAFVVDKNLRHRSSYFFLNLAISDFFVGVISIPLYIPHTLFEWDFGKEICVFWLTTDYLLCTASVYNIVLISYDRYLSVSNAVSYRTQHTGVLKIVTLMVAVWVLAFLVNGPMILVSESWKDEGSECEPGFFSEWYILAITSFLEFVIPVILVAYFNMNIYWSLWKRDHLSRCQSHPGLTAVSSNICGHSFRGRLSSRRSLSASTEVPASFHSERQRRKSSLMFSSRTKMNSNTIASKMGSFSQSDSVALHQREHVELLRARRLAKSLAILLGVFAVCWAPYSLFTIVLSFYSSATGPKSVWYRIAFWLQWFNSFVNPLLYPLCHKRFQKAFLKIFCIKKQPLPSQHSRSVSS
The target of assay [5] is T3, Histamine H4 receptor. The assay can be described thus: Agonist activity at human histamine H4 receptor expressed in Sf9 cells coexpressing RGS19 protein by steady-state GTPase assay. It is filed as functional. The procedure, abridged:
as §1

In assay [6] the target is T1, Histamine H2 receptor. The assay can be described thus: Antagonist activity at human histamine H2 receptor expressed in Sf9 cells coexpressing GsalphaS protein by steady-state GTPase assay. It is filed as functional. In a few lines: as §2
The target of assay [7] is T1, Histamine H2 receptor. The assay can be described thus: Agonist activity at human histamine H2 receptor expressed in Sf9 cells coexpressing GsalphaS protein at 1 mM by steady-state GTPase assay. Type of assay: functional.
The target of assay [8] is T2, Histamine H1 receptor. The assay is described as follows: Agonist activity at human histamine H1 receptor expressed in Sf9 cells coexpressing RGS4 by steady-state GTPase assay. Type of assay: functional.
Assay [9] has as its target T3, Histamine H4 receptor. The following applies: Sf9.

The EC50 is the concentration that produces a half-maximal response. Broadly, the pKb is the negative decadic logarithm of the Kb, by convention in mol/L. Higher therefore signals a low Kb.

T2 sequence (P35367 whole entry, the tested form may be a part): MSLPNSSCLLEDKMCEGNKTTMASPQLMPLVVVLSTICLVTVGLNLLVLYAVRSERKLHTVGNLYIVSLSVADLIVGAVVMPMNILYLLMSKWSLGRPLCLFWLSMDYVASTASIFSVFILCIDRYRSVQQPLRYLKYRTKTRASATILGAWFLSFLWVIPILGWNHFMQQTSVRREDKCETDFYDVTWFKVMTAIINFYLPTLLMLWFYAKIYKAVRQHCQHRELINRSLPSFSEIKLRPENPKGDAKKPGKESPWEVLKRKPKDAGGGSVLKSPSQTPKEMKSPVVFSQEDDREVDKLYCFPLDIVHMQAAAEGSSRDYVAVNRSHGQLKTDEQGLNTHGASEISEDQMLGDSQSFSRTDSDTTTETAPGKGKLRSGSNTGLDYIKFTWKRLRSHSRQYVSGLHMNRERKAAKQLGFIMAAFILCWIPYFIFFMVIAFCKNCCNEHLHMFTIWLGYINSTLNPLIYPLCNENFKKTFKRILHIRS
T1 sequence (P25021 whole entry, the tested form may be a part): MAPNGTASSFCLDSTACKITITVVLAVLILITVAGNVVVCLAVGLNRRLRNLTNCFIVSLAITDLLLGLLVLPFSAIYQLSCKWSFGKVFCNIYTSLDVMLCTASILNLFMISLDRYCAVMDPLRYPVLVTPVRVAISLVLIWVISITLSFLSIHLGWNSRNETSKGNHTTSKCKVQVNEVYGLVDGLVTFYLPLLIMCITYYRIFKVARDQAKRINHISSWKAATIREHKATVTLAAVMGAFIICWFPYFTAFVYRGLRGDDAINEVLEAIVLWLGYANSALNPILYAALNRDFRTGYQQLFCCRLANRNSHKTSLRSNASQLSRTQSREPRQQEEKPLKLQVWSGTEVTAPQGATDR

`NC(=O)/N=C(/NCCCc1ccccc1)NCCc1c[nH]cn1` showed an EC50 in assay [1] of 2000 nM. The pKb in assay [2] is less than 5; in assay [3], 8.42; in [4] it was 5.89.
For the compound `N#C/N=C(/NCCCCc1c[nH]cn1)NCCCc1cccnc1`, in assay [5], the EC50 was 1200 nM. Also, the pKb in assay [6] was determined as 5.92; in [3], 6.19.
Take `NC(=O)NC(=NCCCc1cnc[nH]1)NCCCc1ccccc1`: the EC50 in [1] was 646 nM.
As for `N#C/N=C(/NCCCCc1c[nH]cn1)NCCCc1ccncc1`, the pKb in [6] turned out to be 5.11; in [3] it was 6.11.
For `N#C/N=C(/NCCCc1c[nH]cn1)NCCCC1CCCCC1`, the pKb was less than 5 in assay [6] and 5.82 in assay [4].
Consider `CC(C)N/C(=N/C#N)NCCCCCc1c[nH]cn1`, for which the pKb came out at 5.57 in [6], 6.47 in assay [3] and 6.25 in assay [4].
Consider `N#C/N=C(/NCCCc1c[nH]cn1)NCCC(c1ccccc1)c1ccccc1`, for which the pKb in assay [6] and in assay [4] was less than 5 in each case.
Turning to `N#C/N=C(\NCCCc1ccccc1)NCCCc1c[nH]cn1`, the concentration for a half-maximal effect (EC50) is 14100 nM in assay [1] and 759 nM in assay [5]. Besides, the pKb turned out to be 5.25 in assay [6] and 5.72 in assay [3].
On to `N#C/N=C(/NCCCc1c[nH]cn1)NCCc1ccccc1`, for which, in assay [7], the outcome was inactive. Further, the pKb in assay [6] is less than 5; in assay [4], 5.32.
In the case of `N#C/N=C(/NCCCc1c[nH]cn1)NCCSc1ccccc1`, the EC50 in [1] is 7240 nM; in assay [5] it was 1290 nM. This compound also registered a pKb in assay [6] of less than 5.
Turning to `NC(=O)/N=C(\NCCCCc1c[nH]cn1)NCCCc1ccccc1`, the outcome in assay [5] was inactive. The pKb in assay [3] stood at 6.44; in assay [4], 7.07.
With `Cc1nc[nH]c1CCN` [4-METHYLHISTAMINE], the figures for the EC50 in assay [8], in [1] and in assay [5] were 15800 nM, 2880 nM and 70.8 nM, respectively. The outcome in assay [7] was inactive.
Take `N#C/N=C(\NCCCCc1ccccc1)NCCCc1c[nH]cn1`: in assay [1], the EC50 is 8910 nM. Further, the pKb came out at 5.03 in assay [6] and 5.22 in assay [4].
Regarding `CCN/C(=N/C#N)NCCCCCc1c[nH]cn1`, the pKb in assay [6] stood at 5.37; in assay [3] it was 6.92; in [4], 6.47.
The compound `CN/C(=N\C#N)NCCCCc1c[nH]cn1` had an EC50 in [5] of 955 nM. Moreover, the pKb in [2] was less than 5; in [6], less than 5; in assay [3], 5.68.
As for `CC(C)CN/C(=N\C#N)NCCCCc1c[nH]cn1`, the EC50 in [5] was 120 nM. In addition, the results for the pKb in [2], in assay [6] and in [3] were less than 5, less than 5 and 5.47, respectively.
`N#C/N=C(/NCCCCc1c[nH]cn1)NCCc1c[nH]c2ccccc12`: the pKb in [6] is less than 5; in [3] it was 6.77; in [4] it was 5.8.
Regarding `N#C/N=C(/NCCCCc1c[nH]cn1)NCCCC1CCCCC1`, the pKb in assay [6] was less than 5; in assay [3] it was 5.82; in assay [4], 6.35.
Regarding `N#C/N=C(\N)NCCCCc1c[nH]cn1`, the pKb in [6] was less than 5.
The compound `NC(=O)NC(=NCCCc1cnc[nH]1)NCCCCc1ccccc1` showed an EC50 in [1] of 380 nM.
Take `N#C/N=C(\NCCSc1ccccc1)NCCc1c[nH]cn1`: the results for the pKb in assay [6] and in assay [4] were less than 5 and 5.05, respectively.
For `CCN/C(=N\C#N)NCCCCc1c[nH]cn1`, in assay [5], the EC50 was 708 nM. Also, the figures for the pKb in assay [2], in assay [6] and in assay [3] were less than 5, less than 5 and 5.54, respectively.
Regarding `N#C/N=C(/NCCCCc1c[nH]cn1)NCCCc1ccc(F)cc1`, the pKb in assay [6] came to 5.28; in assay [3], 6.11; in assay [4], 6.59.
In assay [9], `N/C(=N/CCc1ccc(I)cc1)SCCCc1cnc[nH]1` returned a Kinact of 13 nM.
As to `N#CNC(=NCCCCc1cnc[nH]1)NCCCc1ccccc1`, the concentration for a half-maximal effect (EC50) in assay [5] was 151 nM.
On the same count and under the same terms, the result for `CC(CCNC(=NCCCCc1cnc[nH]1)NC#N)c1ccccc1` (configuration not stated) reads 141 nM.
For the compound `N#C/N=C(/NCCCc1ccccc1)NCCc1c[nH]cn1`, the EC50 in assay [1] was more than 10000 nM. The results for the pKb in [2], in assay [3] and in assay [4] were less than 5, 5.18 and less than 5, respectively.
